Data as given in ChEMBL document CHEMBL4602668, “Oxygenated Cyclohexene Derivatives and Other Constituents from the Roots of Monanthotaxis trichocarpa” (J Nat Prod, 2020).
pEC50: −log10 of the molar value. In brackets after ≈: the same amount, converted by molar mass. Activity calls are given as the source filed them. The rule behind the calls is not given here.

What follows are molecules tested on MCF7 (assay: Cytotoxicity against human MCF7 cells after 24 hrs by PrestoBlue cell viability reagent based assay). Settings: MCF7, 24 h.
Type: functional
Summary of the method: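 MCF-7 cells were kept in exponential growth in DMEM with 10% fetal calf serum, reseeded in 96-well plates, and settled 24 h. Compounds were added from DMSO stock (final solvent 0.3% v/v) in 2-fold dilutions for 24 h. Viability was read as resorufin fluorescence (ex 544/em 590 nm) and expressed as % of solvent-only control. EC50 came from three independent replicate experiments.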

SMILES	pEC50
COc1cc(O)c(Cc2ccccc2O)c(O)c1C(=O)CCc1ccccc1 [UVARETIN]	4.99

These molecules were tested on Bacillus subtilis (assay: Antibacterial activity against Bacillus subtilis incubated for 18 hrs by AlamarBlue assay). Settings: not given.
Type: functional

SMILES	MIC [µM]
COc1cc(O)c(Cc2ccccc2O)c(O)c1C(=O)CCc1ccccc1 [UVARETIN]	18 (≈ 6.81 µg/mL)

These molecules were tested on Escherichia coli (assay: Antibacterial activity against Escherichia coli at 5 mM incubated for 18 hrs by AlamarBlue assay). Settings: not given.
Type: functional, organism-based

SMILES	Activity
COc1c(Cc2ccccc2O)c(O)c(Cc2ccccc2O)c(O)c1C(=O)CCc1ccccc1	inactive
COc1ccccc1COC(=O)c1ccccc1	inactive
O=C(OCc1ccccc1)c1ccccc1	inactive
CC[C@H](CC[C@@H](C)[C@H]1CC[C@H]2[C@@H]3CC=C4C[C@@H](O)CC[C@]4(C)[C@H]3CC[C@]12C)C(C)C	inactive
CO[C@H]1C=C[C@@H](OC(=O)c2ccccc2)[C@@H](OC)[C@]1(O)COC(=O)c1ccccc1	inactive
CO[C@H]1[C@H](OC(=O)c2ccccc2)C=C[C@H](Cl)[C@]1(O)COC(=O)c1ccccc1	inactive
CO[C@@H]1[C@H](OC(=O)c2ccccc2)C=C[C@@H](O)[C@@]1(O)COC(=O)c1ccccc1	inactive
CC[C@H](/C=C/[C@@H](C)[C@H]1CC[C@H]2[C@@H]3CC=C4C[C@@H](O)CC[C@]4(C)[C@H]3CC[C@]12C)C(C)C	inactive
COc1cc(O)cc(O)c1C(=O)CCc1ccccc1	inactive
COc1cc(O)c(Cc2ccccc2O)c(O)c1C(=O)CCc1ccccc1 [UVARETIN]	inactive
COc1ccc(C(=O)C(C)c2ccc(O)cc2)c(O)c1 (centres undefined)	inactive
CC(=O)O[C@@H]1C=C[C@@H](OC(=O)c2ccccc2)[C@H](O)[C@]1(O)COC(=O)c1ccccc1	inactive
